Experimental data from ChEMBL document CHEMBL1137338, “Effects of substitution on 9-(3-bromo-4-fluorophenyl)-5,9-dihydro-3H,4H-2,6-dioxa-4- azacyclopenta[b]naphthalene-1,8-dione, a dihydropyridine ATP-sensitive potassium channel opener” (J Med Chem, 2006).

Experiments:
[1] = biological target: T1, Sulfonylurea receptor 2, Kir6.2 (Homo sapiens) (UniProt Q14654+O60706); assay: Activity against pig bladder KATP channel opening assessed as ability to relax field-stimulated pig detrusor relative to P1075; format: functional; details: Sus scrofa; target entry is the homologue from another species
[2] = biological target: T1, Sulfonylurea receptor 2, Kir6.2 (Homo sapiens); assay: Activity against pig bladder KATP channel opening assessed as ability to relax spontaneous bladder contraction relative to P1075; format: functional; details: Sus scrofa; target entry is the homologue from another species
[3] = biological target: T1, Sulfonylurea receptor 2, Kir6.2 (Homo sapiens); assay: (§1) Ability to open human urinary bladder Kir6.2 channel containing SUR2B in Ltk cells by FLIPR assay; format: functional, cell-based; details: filed as partial agonist
Outline: (§2)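 Ltk- cells stably transfected with the Kir6.2/SUR2B exon 17- splice variant. Membrane potential was followed with DiBAC dye in a 96-well cell-based kinetic fluorescence (FLIPR) assay. The highest concentration tested was 10 µM. Each compound's maximal fluorescence response was expressed as % of the response to the reference opener.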

[4] = biological target: T1, Sulfonylurea receptor 2, Kir6.2 (Homo sapiens); assay: Ability to open human urinary bladder Kir6.2 containing SUR2B in Ltk cells by FLIPR assay relative to P1075; format: functional, cell-based; outline: as §2
[5] = biological target: T2, Sulfonylurea receptor 2, Kir6.2 (Homo sapiens, UniProt O60706+Q14654); assay: Activity against pig bladder KATP channel opening assessed as ability to relax field-stimulated pig detrusor; format: functional, Sus scrofa; details: target entry is the homologue from another species
T2 sequence (Q14654 whole entry): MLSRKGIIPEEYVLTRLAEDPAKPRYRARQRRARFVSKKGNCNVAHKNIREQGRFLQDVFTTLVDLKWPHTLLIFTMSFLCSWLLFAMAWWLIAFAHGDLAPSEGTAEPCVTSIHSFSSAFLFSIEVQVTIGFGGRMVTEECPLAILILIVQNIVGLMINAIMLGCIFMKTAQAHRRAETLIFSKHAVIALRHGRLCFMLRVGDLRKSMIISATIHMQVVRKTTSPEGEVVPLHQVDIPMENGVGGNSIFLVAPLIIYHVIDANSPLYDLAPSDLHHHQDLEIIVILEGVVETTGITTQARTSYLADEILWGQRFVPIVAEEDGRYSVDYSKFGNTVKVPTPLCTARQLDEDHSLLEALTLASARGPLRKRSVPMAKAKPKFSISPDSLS
T2 sequence (O60706 whole entry): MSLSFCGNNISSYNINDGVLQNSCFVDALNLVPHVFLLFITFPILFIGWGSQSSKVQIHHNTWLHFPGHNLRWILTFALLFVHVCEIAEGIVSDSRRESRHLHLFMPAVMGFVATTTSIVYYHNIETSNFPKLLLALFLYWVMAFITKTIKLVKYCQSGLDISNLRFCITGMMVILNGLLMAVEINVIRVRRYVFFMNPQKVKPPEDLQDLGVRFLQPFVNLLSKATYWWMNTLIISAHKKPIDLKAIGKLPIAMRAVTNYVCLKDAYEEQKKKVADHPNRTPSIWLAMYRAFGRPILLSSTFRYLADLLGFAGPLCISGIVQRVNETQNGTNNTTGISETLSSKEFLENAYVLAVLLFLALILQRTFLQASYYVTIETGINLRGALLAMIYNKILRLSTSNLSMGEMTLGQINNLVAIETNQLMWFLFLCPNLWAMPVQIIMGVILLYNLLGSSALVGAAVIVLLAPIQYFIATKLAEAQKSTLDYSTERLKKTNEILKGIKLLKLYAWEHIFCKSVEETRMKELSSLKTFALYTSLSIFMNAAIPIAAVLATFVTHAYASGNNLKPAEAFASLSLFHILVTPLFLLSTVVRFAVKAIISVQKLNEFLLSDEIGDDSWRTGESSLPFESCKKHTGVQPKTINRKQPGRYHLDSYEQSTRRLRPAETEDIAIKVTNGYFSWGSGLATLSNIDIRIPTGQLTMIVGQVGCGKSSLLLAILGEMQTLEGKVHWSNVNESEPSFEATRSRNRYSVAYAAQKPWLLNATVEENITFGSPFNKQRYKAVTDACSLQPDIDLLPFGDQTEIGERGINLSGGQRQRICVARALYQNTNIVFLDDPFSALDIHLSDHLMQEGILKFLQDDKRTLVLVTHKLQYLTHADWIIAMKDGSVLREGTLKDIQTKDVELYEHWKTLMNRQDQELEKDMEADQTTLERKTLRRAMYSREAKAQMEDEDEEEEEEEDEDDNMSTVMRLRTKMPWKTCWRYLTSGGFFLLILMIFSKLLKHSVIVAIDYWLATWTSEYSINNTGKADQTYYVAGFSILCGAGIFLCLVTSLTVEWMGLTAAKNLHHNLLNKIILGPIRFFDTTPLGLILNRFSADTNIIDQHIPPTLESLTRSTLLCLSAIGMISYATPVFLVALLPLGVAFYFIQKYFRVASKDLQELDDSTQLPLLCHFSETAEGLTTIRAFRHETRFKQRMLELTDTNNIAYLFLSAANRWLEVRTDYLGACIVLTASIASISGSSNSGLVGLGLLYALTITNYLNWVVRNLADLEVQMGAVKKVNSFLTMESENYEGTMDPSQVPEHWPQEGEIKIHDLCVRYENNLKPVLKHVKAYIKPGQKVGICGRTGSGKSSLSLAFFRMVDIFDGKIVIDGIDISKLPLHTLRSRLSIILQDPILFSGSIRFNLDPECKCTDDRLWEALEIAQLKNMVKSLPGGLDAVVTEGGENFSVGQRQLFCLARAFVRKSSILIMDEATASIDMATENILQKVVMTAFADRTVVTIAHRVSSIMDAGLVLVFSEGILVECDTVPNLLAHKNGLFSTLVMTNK

[6] = biological target: T2, Sulfonylurea receptor 2, Kir6.2; assay: as §1; format: functional, cell-based; outline: as §2

SMILES | Efficacy [1] | Efficacy [2] | Activity [3] | Efficacy [4] | EC50 [5] | EC50 [6]
CC[C@H]1OC(O)=C2C1=NC1=C(C(=O)COC1)[C@H]2c1ccc(F)c(Br)c1 (stereo in doubt; 21b) | 77% | 96% | Partial agonist | 46% | – | –
CC[C@@H]1OCC2=C(C1=O)[C@@H](c1ccc(F)c(Br)c1)C1=C(O)OCC1=N2 (stereo in doubt; 10a) [listing 1 of 2 here] | – | – | – | – | 2690 nM | 776 nM
CC1(C)Oc2ccc(C#N)cc2[C@H](N2CCCC2=O)[C@H]1O (single isomer, unassigned) | 99% | 100% | – | 83% | – | –
CC(C)C[C@H]1OC(O)=C2C1=NC1=C(C(=O)COC1)[C@H]2c1ccc(F)c(Br)c1 (stereo in doubt; 31b) [listing 1 of 2 here] | 35% | – | – | 59% | – | –
O=C1COCC2=C1[C@@H](c1ccc(F)c(Br)c1)C1=C(O)O[C@@H](c3ccccc3)C1=N2 (relative stereo) | 91% | – | – | 68% | 1290 nM | 257 nM
CC[C@H]1OC(O)=C2C1=NC1=C(C(=O)CSC1)[C@H]2c1ccc(F)c(Br)c1 (relative stereo) | – | – | – | – | 891 nM | 102 nM
CC[C@H]1OCC(O)=C2C1=NC1=C(C(=O)COC1)[C@H]2c1ccc(F)c(Cl)c1 (racemic) | – | – | Partial agonist | 30% | – | –
CC[C@H]1OC(O)=C2C1=NC1=C(C(=O)CSC1)[C@H]2c1ccc(F)c(Br)c1 [listing 1 of 2 here] | – | – | – | – | 955 nM | –
CC[C@H]1OCC(O)=C2C1=NC1=C(C(=O)COC1)[C@H]2c1ccc(F)c(Br)c1 (racemic) | – | – | Partial agonist | 30% | – | –
CC(C)[C@@H]1OC(O)=C2C1=NC1=C(C(=O)COC1)[C@H]2c1ccc(F)c(Br)c1 (relative stereo) | 97% | – | – | – | 1200 nM | > 10000 nM
O=C1COCC2=C1C(c1ccc(F)c(Br)c1)C1=C(O)COCC1=N2 (stereo unspecified) | 97% | – | – | 87% | 126 nM | 27.5 nM
CC[C@H]1OC(O)=C2C1=NC1=C(C(=O)CSC1)[C@H]2c1ccc(F)c(Br)c1 [listing 2 of 2 here] | 38% | – | – | – | – | –
C[C@@H]1OC(O)=C2C1=NC1=C(C(=O)COC1)[C@H]2c1ccc(F)c(Br)c1 (stereo in doubt; 17a) [listing 2 of 2 here] | 97% | – | – | 105% | – | –
CC[C@H]1OC(O)=C2C1=NC1=C(C(=O)COC1)[C@H]2c1ccc(F)c(Br)c1 (racemic) | – | – | – | – | 490 nM | 95.5 nM
C[C@@H]1OCC2=C(C1=O)[C@H](c1ccc(F)c(Br)c1)C1=C(O)OCC1=N2 (stereo in doubt; 8b) | – | – | Partial agonist | 16% | – | –
CC[C@@H]1OCC2=C(C1=O)[C@@H](c1ccc(F)c(Br)c1)C1=C(O)OCC1=N2 (stereo in doubt; 10a) [listing 2 of 2 here] | 86% | – | – | 83% | – | –
CC[C@H]1OCC(=O)C2=C1N=C1COC(O)=C1[C@@H]2c1ccc(F)c(Br)c1 (relative stereo) | – | – | – | 90% | – | 18.2 nM
CC1(C)OCC2=C(C1=O)C(c1ccc(F)c(Br)c1)C1=C(O)C(C)(C)OCC1=N2 (stereo unspecified) | – | – | – | 61% | – | 3890 nM
CC[C@H]1OC(O)=C2C1=NC1=C(C(=O)CCC1)[C@H]2c1ccc(F)c(Br)c1 (relative stereo) | – | – | – | 83% | – | 251 nM
CCCC[C@H]1OC(O)=C2C1=NC1=C(C(=O)COC1)[C@H]2c1ccc(F)c(Br)c1 (stereo in doubt; 29b) | 51% | 100% | – | 68% | – | –
O=C1CCCC2=C1[C@H](c1ccc(F)c(Br)c1)C1=C(CCS1(=O)=O)N2 | – | – | – | 90% | – | 158 nM
CCC[C@H]1OC(O)=C2C1=NC1=C(C(=O)COC1)[C@H]2c1ccc(F)c(I)c1 (stereo in doubt; 41b) [listing 2 of 2 here] | 86% | – | – | 94% | – | –
C[C@@H]1OCC(=O)C2=C1N=C1COC(O)=C1[C@@H]2c1ccc(F)c(Br)c1 (relative stereo) | – | – | – | 73% | – | 102 nM
CCC[C@H]1OC(O)=C2C1=NC1=C(C(=O)COC1)[C@H]2c1ccc(F)c(Cl)c1 (stereo in doubt; 39b) [listing 2 of 2 here] | – | – | – | – | 129 nM | 91.2 nM

Further lines, results first:

Efficacy [1] | Efficacy [2] | Activity [3] | Efficacy [4] | EC50 [5] | EC50 [6] | SMILES
95% | – | – | 46% | – | – | CC[C@@H]1OCC2=C(C1=O)[C@@H](c1ccc(F)c(Br)c1)C1=C(O)OCC1=N2 (stereo in doubt; 10b) [listing 1 of 2 here]
99% | 100% | – | 100% | – | – | C[C@](O)(C(=O)Nc1ccc(C(=O)c2ccccc2)cc1)C(F)(F)F
– | – | – | – | 2950 nM | 7240 nM | CC[C@H]1OC(O)=C2C1=NC1=C(C(=O)COC1)[C@H]2c1ccc(F)c(Br)c1 (stereo in doubt; 21a) [listing 1 of 2 here]
– | – | Partial agonist | 58% | – | – | CC[C@H]1OCC(O)=C2C1=NC1=C(C(=O)COC1)[C@H]2c1ccc(Cl)c(Cl)c1 (racemic)
95% | – | – | 107% | 589 nM | 63.1 nM | O=C1COCC2=C1[C@@H](c1ccc(F)c(Br)c1)C1=C(COC1=O)N2
– | – | – | – | 35.5 nM | 0.912 nM | C[C@@H]1OC(O)=C2C1=NC1=C(C(=O)COC1)[C@H]2c1ccc(F)c(Br)c1 (stereo in doubt; 17a) [listing 1 of 2 here]
– | – | Partial agonist | 34% | – | – | CC[C@H]1OC(O)=C2C1=NC1=C(C(=O)C(C)(C)OC1)[C@H]2c1ccc(F)c(Br)c1 (stereo in doubt; 36b)
– | – | – | – | 229 nM | 26.9 nM | CCC[C@H]1OC(O)=C2C1=NC1=C(C(=O)COC1)[C@H]2c1ccc(F)c(I)c1 (stereo in doubt; 41b) [listing 1 of 2 here]
– | – | – | – | 891 nM | 1380 nM | CC[C@@H]1OCC2=C(C1=O)[C@@H](c1ccc(F)c(Br)c1)C1=C(O)OCC1=N2 (stereo in doubt; 10b) [listing 2 of 2 here]
88% | 100% | – | 101% | – | – | O=C1COCC2=C1C(c1ccc(F)c(Br)c1)C1=C(O)OCC1=N2 (stereo in doubt; 6b)
– | – | – | – | 794 nM | 155 nM | CCC[C@H]1OC(O)=C2C1=NC1=C(C(=O)COC1)[C@H]2c1ccc(F)c(Br)c1 (racemic)
– | – | – | – | 102 nM | 10000 nM | CC(C)C[C@H]1OC(O)=C2C1=NC1=C(C(=O)COC1)[C@H]2c1ccc(F)c(Br)c1 (stereo in doubt; 31b) [listing 2 of 2 here]
99% | 100% | – | 101% | – | – | CCC(C)(C)/N=C(\NC#N)Nc1cccnc1
– | – | Partial agonist | 17% | – | – | C[C@@H]1OCC2=C(C1=O)[C@@H](c1ccc(F)c(Br)c1)C1=C(O)OCC1=N2 (stereo in doubt; 7a)
94% | – | – | 54% | – | – | CC[C@H]1OC(O)=C2C1=NC1=C(C(=O)COC1)[C@H]2c1ccc(F)c(Br)c1 (stereo in doubt; 21a) [listing 2 of 2 here]
66% | – | Partial agonist | 39% | – | – | CCC[C@H]1OC(O)=C2C1=NC1=C(C(=O)COC1)[C@H]2c1ccc(F)c(Cl)c1 (stereo in doubt; 39b) [listing 1 of 2 here]
– | – | Partial agonist | 15% | – | – | C[C@@H]1OCC2=C(C1=O)[C@H](c1ccc(F)c(Br)c1)C1=C(O)OCC1=N2 (stereo in doubt; 8a)
– | – | – | 99% | – | 224 nM | C[C@H]1OC(=O)C2=C1NC1=C([C@H]2c2ccc(F)c(Br)c2)S(=O)(=O)CCC1 (relative stereo)
74% | – | – | 83% | 129 nM | 27.5 nM | CC(C)C[C@@H]1OC(O)=C2C1=NC1=C(C(=O)COC1)[C@H]2c1ccc(F)c(Br)c1 (relative stereo)
